# In PubChem BioAssay:
# The source made the active and inactive calls. Rule as the data show it, unless noted: active = inhibition above about 30%; inactive = the rest.
# Experiments:
# [1] = reducers of endogenous Her2 protein level, primary screen, SKBR3 breast tumor cells, AlphaScreen, ATP viability (AID 461;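 active = Her2 level under about 52% in both replicate screens, with viability over 70% of control, limit read from the data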;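 as to Her2 level: lower value means less Her2 protein in the cells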;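 as to viability: percent of carrier control wells set as 100% viability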); conditions: 18-24 h, measured here: SKBR3 viability, ATP luminescence, at 10 µM
# [2] = molecular target: Receptor tyrosine-protein kinase erbB-2 (Homo sapiens) (UniProt P04626); assay: as above; conditions: 18-24 h, at 10 µM, stronger effect = lower value
# [3] = SK-BR-3 cell growth inhibitors, pilot screen, 24 h, human (AID 572;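 active = viability at or below 10% of carrier control in both of two separate runs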;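 also: compound exposure lasted between 18 and 24 h rather than exactly 24 h; 100% = carrier-treated control wells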); conditions: SK-BR-3 viability, CellTiter-Glo luminescence, at 10 µM, stronger effect = lower value
# [4] = HUVEC growth inhibition – cell-based, human, primary screen (AID 575;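 active = viability at or below 30% in both replicate assays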;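 also: 100% = median of untreated cell wells with 0.1% DMSO on each plate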); conditions: HUVEC proliferation, CellTiter-Glo luminescence, 72 h; at 10 µM; stronger effect = lower value
# How it was run: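 system = HUVEC primary cells | amount = 1250 cells/well | buffer or medium = supplemented EBM, 2% fetal bovine serum | dosing = single-point 10 µM, DMSO 0.1% final | times = 72 h compound incubation | detection = CTG luminescence | read-out = % viability relative to median vehicle-well signal on each plate | control set = vehicle and MePR control wells | format = collagen-coated 384-well format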
# [5] = growth inhibitors of H69AR lung tumor, primary screen, human, duplicate replicates (AID 580;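 active = viability at or under a set limit in both replicates, limit being median viability minus 3 SD, cut at about 48% in these data, passing the limit was not always enough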;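 also: 100% = mean luminescence of untreated wells and 0% = no signal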); conditions: H69AR lung tumor cells viability, ATP luminescence, 72 h; at 10 µM; stronger effect = lower value
# [6] = reversal of MRP1-mediated doxorubicin resistance, pilot screen, H69AR cells, doxorubicin co-treatment (AID 601;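 active = viability loss from added drug above about 55%, and viability with drug at most 40%, in both replicates, limit read from the data, passing the limit was not always enough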); conditions: CellTiter-Glo, 72 h, at 10 µM; for differential viability (reversal): stronger effect = higher value
# [7] = 384-well plate pilot, post-Golgi transport modulator project, inhibition of yeast transport mutant growth (AID 636; in the data active = inhibition above about 31%); conditions: absorbance 615 nm, about 18 h, stronger effect = higher value
# [8] = growth suppression of yeast trafficking mutant, preliminary HTS, modulators of trafficking downstream of Golgi apparatus project, 1536-format plate, OD 615 nm (AID 637); conditions: yeast transport mutant growth, absorbance 615 nm, 18 h; stronger effect = higher value
# [9] = H69AR cells + 2 uM doxorubicin, measured here: viability with 2 uM doxorubicin, stronger effect = lower value
# [10] = H69AR cells, compound alone cytotoxicity
# Sequence of Receptor tyrosine-protein kinase erbB-2 (Homo sapiens) (P04626 whole entry, looked up): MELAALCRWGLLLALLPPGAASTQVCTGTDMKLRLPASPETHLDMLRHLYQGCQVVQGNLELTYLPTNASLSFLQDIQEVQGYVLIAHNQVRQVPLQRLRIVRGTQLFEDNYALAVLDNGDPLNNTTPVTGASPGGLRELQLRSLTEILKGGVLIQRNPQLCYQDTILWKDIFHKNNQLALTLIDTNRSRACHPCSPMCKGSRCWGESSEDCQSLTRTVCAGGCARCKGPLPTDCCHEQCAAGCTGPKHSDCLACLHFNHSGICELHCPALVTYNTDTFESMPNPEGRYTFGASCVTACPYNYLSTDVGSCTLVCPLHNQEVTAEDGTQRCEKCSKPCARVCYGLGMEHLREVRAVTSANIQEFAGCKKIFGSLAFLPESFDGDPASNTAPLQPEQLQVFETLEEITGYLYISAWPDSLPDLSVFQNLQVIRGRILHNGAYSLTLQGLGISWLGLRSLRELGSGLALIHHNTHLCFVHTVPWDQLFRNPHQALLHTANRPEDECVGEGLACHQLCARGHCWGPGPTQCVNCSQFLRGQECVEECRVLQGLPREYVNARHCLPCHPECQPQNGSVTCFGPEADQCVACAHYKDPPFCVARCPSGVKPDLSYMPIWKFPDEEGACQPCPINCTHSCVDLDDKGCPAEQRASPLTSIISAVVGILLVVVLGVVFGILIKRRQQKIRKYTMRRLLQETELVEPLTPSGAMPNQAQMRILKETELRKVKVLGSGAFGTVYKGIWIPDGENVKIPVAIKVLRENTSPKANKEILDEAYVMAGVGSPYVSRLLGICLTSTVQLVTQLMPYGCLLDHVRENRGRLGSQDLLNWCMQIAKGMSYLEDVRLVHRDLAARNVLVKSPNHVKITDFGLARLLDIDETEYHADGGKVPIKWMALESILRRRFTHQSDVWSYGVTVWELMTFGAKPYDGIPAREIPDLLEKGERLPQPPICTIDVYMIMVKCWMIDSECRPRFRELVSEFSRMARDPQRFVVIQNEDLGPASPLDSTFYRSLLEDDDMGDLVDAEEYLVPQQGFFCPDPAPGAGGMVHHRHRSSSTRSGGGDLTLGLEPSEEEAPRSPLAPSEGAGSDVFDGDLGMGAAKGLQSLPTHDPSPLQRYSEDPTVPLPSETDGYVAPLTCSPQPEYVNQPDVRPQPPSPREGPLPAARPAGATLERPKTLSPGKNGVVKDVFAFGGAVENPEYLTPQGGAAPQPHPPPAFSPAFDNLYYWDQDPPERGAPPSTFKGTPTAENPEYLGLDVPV
Compound,viability [1] [%],Her2 level [2],viability [3],viability [4],viability [5],differential viability (reversal) ([6]; H69AR cells + 2 uM doxorubicin),"viability [6, 9] [%]","viability [6, 10] [%]",inhibition [7],inhibition [8]
CC(C)(C)c1ccc(C(=O)Nc2cnccn2)cc1,79.5,114% (inactive),79.5% (inactive),98.1% (inactive),100% (inactive),18.8% (inactive),81.5,100,-4.87% (inactive),0.67% (inactive)
Cc1nn(-c2ccccc2)c(C)c1/C=N/O,106,104% (inactive),106% (inactive),100% (inactive),96.5% (inactive),11.4% (inactive),85.1,96.5,-4.73% (inactive),3.93% (inactive)
CC(C)Cn1c(CN2CCCCC2C)nc2c1c(=O)n(C)c(=O)n2C (stereo not given),88.5,91.5% (inactive),88.5% (inactive),109% (inactive),94.2% (inactive),16.7% (inactive),77.6,94.2,-5.73% (inactive),-3.61% (inactive)
CN=C(Nc1cc(C)nn1-c1ccccc1)c1ccccc1,93,95.5% (inactive),93% (inactive),86.6% (inactive),93.6% (inactive),-3.59% (inactive),97.2,93.6,-2% (inactive),-3.55% (inactive)
CCOc1cc(S(=O)(=O)NCc2ccccn2)c(C)cc1C,92.5,84.5% (inactive),92.5% (inactive),96.8% (inactive),100% (inactive),6.28% (inactive),94.1,100,-5.53% (inactive),-4.76% (inactive)
c1ccc2c(c1)[nH]c1c(N3CCC4(CC3)OCCO4)ncnc12,96.5,77% (inactive),96.5% (inactive),65.2% (inactive),92.2% (inactive),5.46% (inactive),86.7,92.2,-3.87% (inactive),-3.87% (inactive)
CC(Oc1ccccc1)C(=O)N1CCCc2ccccc21 (stereo not given),101,104% (inactive),101% (inactive),95.4% (inactive),94.3% (inactive),4.51% (inactive),89.8,94.3,-1.76% (inactive),-4.33% (inactive)
O=C(Nc1ccc(N2C(=O)C3C4C=CC(C4)C3C2=O)cc1)Nc1cccnc1 (stereo not given),108,83% (inactive),108% (inactive),75.3% (inactive),86% (inactive),-0.065% (inactive),86.1,86,-3.29% (inactive),-1.33% (inactive)
O=C(CSc1nc(O)c(Cc2ccccc2)c(=O)[nH]1)Nc1ccccc1,103,97% (inactive),103% (inactive),106% (inactive),86.2% (inactive),0.23% (inactive),85.9,86.2,-2.08% (inactive),-2.33% (inactive)
CCc1nnc(NC(=O)c2ccc(COc3ccccc3)o2)s1,97,104% (inactive),97% (inactive),77.9% (inactive),111% (inactive),2.33% (inactive),109,111,-3.97% (inactive),-4.6% (inactive)
Cc1ccccc1N(C)S(=O)(=O)c1ccc2[nH]cc(C(=O)NCC3CCCO3)c(=O)c2c1 (stereo not given),83,71% (inactive),83% (inactive),90.1% (inactive),91.7% (inactive),4.24% (inactive),87.5,91.7,-4.61% (inactive),0.17% (inactive)
Cc1cc(C)c2c(n1)nn1c(N3CCOCC3)cc(C)nc21,90,87.5% (inactive),90% (inactive),110% (inactive),87.1% (inactive),-6.34% (inactive),93.4,87.1,-4.86% (inactive),0.79% (inactive)
COC(=O)c1c(C#N)c(N)nc2c1CCC2,117,97% (inactive),117% (inactive),90.6% (inactive),93.7% (inactive),0.57% (inactive),93.1,93.7,-5.2% (inactive),-4.13% (inactive)
O=C(Nc1ccc(O)cc1)C1CCCN1S(=O)(=O)c1ccc(F)cc1 (stereo not given),97.5,92% (inactive),97.5% (inactive),91.6% (inactive),97.3% (inactive),2.53% (inactive),94.7,97.3,-1.47% (inactive),1.64% (inactive)
CCOC(=O)CNC(=O)Nc1ccccc1C(=O)OC,116,86.5% (inactive),116% (inactive),96.7% (inactive),94.1% (inactive),8.77% (inactive),85.3,94.1,-2.5% (inactive),1.29% (inactive)
COc1ccc(C)cc1NC(=O)c1nc2nc(C)cc(C)n2n1,86,76% (inactive),86% (inactive),73% (inactive),85.1% (inactive),-1.54% (inactive),86.6,85.1,-6.13% (inactive),-1.11% (inactive)
